Test results reported in publication PMC4464187 (EXCLI Journal, 2014).
Read-outs that look alike come from different tables or passages of the source.

Assays:
[1] = test system: TNF-α levels in the plasma; assay: Measurement of TNF-α production in plasma of LPS-treated SD rats; format: in vivo, female Sprague Dawley rats; conditions: LPS 5 mg/Kg i.p., blood 2 h after LPS; for TNF-α plasma level: LPS group 1623 pg/mL
How it was run: (§1)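 Female Sprague Dawley rats, 200-250 g, n = 5 per group. Oral doses are given at 12 h intervals: test compound at 20 and 40 mg/Kg, vehicle 10 % Tween 80, or dexamethasone 5 mg/Kg as positive control. LPS 5 mg/Kg is given i.p. 2 h after the final dose. Blood is taken 2 h (TNF-α) or 6 h (IL-1ß) after LPS. Plasma is assayed by rat sandwich ELISA. Mean ± SD, one-way ANOVA with Dunnett's test.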

[2] = test system: IL-1ß levels in the plasma; assay: Measurement of IL-1ß production in plasma of LPS-treated SD rats; format: in vivo, female Sprague Dawley rats; conditions: LPS 5 mg/Kg i.p., blood 6 h after LPS; for IL-1ß plasma level: LPS group 912 pg/mL
How it was run: as §1

[3] = test system: NO release in LPS stimulated RAW 264.7 cells; assay: NO inhibitory assay; format: cell-based; conditions: Mus musculus
How it was run: (§2)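 Cells are kept in DMEM with 10 % heat-inactivated FBS and antibiotics under 5 % CO2 at 37 °C. They are pretreated 1 h with varied concentrations of test compound (DMSO/water), then stimulated with 1 µg/mL LPS (E. coli 026:B6) for 24 h at 37 °C. Supernatant is mixed 1:1 with modified Griess reagent for 30 min and read at 540 nm. Curcumin and L-NAME serve as standards. Triplicates.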

[4] = test system: NO release in LPS stimulated J774A.1 cells; assay: NO inhibitory assay; format: cell-based; conditions: Mus musculus, J774.A1, 24 h, read-out: IC50 for NO inhibition J774A.1
How it was run: as §2

[5] = test system: TNF-α production in LPS stimulated RAW 264.7 cells; assay: TNF-α assay; format: cell-based; conditions: Mus musculus, RAW264.7, 6 h, read-out: IC50 for inhibition of TNF-α RAW 264.7
[6] = test system: TNF-α production in LPS stimulated J774A.1 cells; assay: TNF-α assay; format: cell-based; conditions: Mus musculus, J774.A1, 6 h, read-out: IC50 for inhibition of TNF-α J774A.1
How it was run: (§3)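 Cells cultured in DMEM with heat-inactivated 10 % FBS, penicillin and streptomycin at 37 °C, 5 % CO2. Test compound in DMSO/water is added at several concentrations for 1 h, then LPS (E. coli 026:B6) 1 µg/mL is added. Incubation runs 6 h for TNF-α and 12 h for IL-1ß. Supernatant cytokine is measured by mouse sandwich ELISA at 450 nm, with curcumin and dexamethasone as standards. Triplicates.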

[7] = test system: IL-1ß production in LPS stimulated RAW 264.7 cells; assay: IL-1ß assay; format: cell-based; conditions: Mus musculus, RAW264.7, 12 h, read-out: IC50 for inhibition of IL-1β RAW 264.7
How it was run: as §3

[8] = test system: IL-1ß production in LPS stimulated J774A.1 cells; assay: IL-1ß assay; format: cell-based; conditions: Mus musculus, J774.A1, 12 h, read-out: IC50 for inhibition of IL-1β J774A.1
[9] = RAW264.7, 24 h, read-out: IC50 for NO inhibition RAW 264.7
[10] = RAW264.7, read-out: IC50 for NO inhibition, range over both cells

SMILES	reduction of TNF-α production ([1]; 5 mg/kg p.o.) [%]	TNF-α plasma level ([1]; 5 mg/kg p.o.) [pg/mL]	reduction of IL-1ß production ([2]; 5 mg/kg p.o.) [%]	IL-1ß plasma level ([2]; 5 mg/kg p.o.) [pg/mL]	IC50 [3, 9] [µM]	IC50 [3, 10] [µM]	IC50 [4] [µM]	IC50 [5] [µM]	IC50 [6] [µM]	IC50 [7] [µM]	IC50 [8] [µM]	reduction of TNF-α production ([1]; 40 mg/kg p.o.) [%]	TNF-α plasma level ([1]; 40 mg/kg p.o.) [pg/mL]	reduction of IL-1ß ([2]; 40 mg/kg p.o.) [%]	IL-1ß plasma level ([2]; 40 mg/kg p.o.) [pg/mL]
C[C@@H]1C[C@H]2[C@@H]3CCC4=CC(=O)C=C[C@]4(C)[C@@]3(F)[C@@H](O)C[C@]2(C)[C@@]1(O)C(=O)CO [Dexamethasone, reference compound]	75.8	394	63.0	338											
CC/C=C\C[C@H]1C(=O)CC[C@@H]1CC(=O)O [compound 11, jasmonic acid]					29.4 ± 1.65	21.3 to 29.4	21.3 ± 1.35	39.4 ± 2.85	41.4 ± 1.67	57.9 ± 0.61	59.2 ± 2.25	48.9	830	54.2	418
N[C@@H](Cn1ccc(=O)c(O)c1)C(=O)O [compound 12, L-mimosine]					19.2 ± 1.53	19.2 to 21.2	21.2 ± 1.36	25.2 ± 2.48		64.2 ± 2.53	65.8 ± 1.86	60.7	639	16.3	763
O=C(O)/C=C/c1ccc(O)c(O)c1 [compound 7, Caffeic acid]					19.2 ± 4.97		78 ± 3.94	45 ± 1.93	49.6 ± 1.33	59.3 ± 2.94	62.3 ± 2.94				
CCOC(=O)c1cc(O)c(O)c(O)c1 [compound 3, ethyl gallate]								17.3 ± 4.61	23.4 ± 2.67	36.9 ± 3.35	39.5 ± 2.86				
CC(/C=C/C=C(\C)C(=O)O)=C\C=C\C=C(C)\C=C\C=C(/C)C(=O)O [compound 4, crocetin]					23.4 ± 2.62	23.4 to 25.6	25.6 ± 2.47	20.4 ± 2.48	22.2 ± 3.83	35.4 ± 2.34	41.1 ± 1.69	43.6	914	39.8	549
CC(/C=C/C=C(\C)C(=O)O[C@@H]1O[C@H](CO[C@@H]2O[C@H](CO)[C@@H](O)[C@H](O)[C@H]2O)[C@@H](O)[C@H](O)[C@H]1O)=C\C=C\C=C(C)\C=C\C=C(/C)C(=O)O[C@@H]1O[C@H](CO[C@@H]2O[C@H](CO)[C@@H](O)[C@H](O)[C@H]2O)[C@@H](O)[C@H](O)[C@H]1O [compound 14, crocin]					27.2 ± 4.51	27.2 to 31.5	31.5 ± 1.25	22.4 ± 1.08	25.2 ± 2.56	29.2 ± 3.69	31.2 ± 2.64	48.4	836	50.2	456
O=C(O)c1cc(O)c(O)c(O)c1 [compound 10, gallic acid]								23.8 ± 2.14	29.3 ± 3.12	42.1 ± 3.62	47.6 ± 1.67				
